LANA-H2A inh: blocks KSHV LANA binding to histone H2A/H2B; Q9QR71; cell-free LANA-H2A/H2B peptide, fluorescence polarization; inhibition, % (concentration not given with the values); 320,000 compounds, 0.6% hits; AID 2629; in the data active = inhibition mostly above about 10%, no sharp cut-off; inactive = mostly below about 6.7%
CaV13 FRET inh: Primary screen for inhibitors of IQ motif and Ca2+-dependent inactivation inhibitor domain binding in CACNA1D, Förster resonance energy transfer in living cells, …; AID 743397; HEK cells, CFP/YFP FRET ICDI-IQ, plate reader, 10 min; percent FRET-ratio fall versus neutral wells; 340,000 compounds, 0.098% hits; inhibition, % at 12.3 µM;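 active = mean replicate inhibition of at least 30% and at least 1% of replicates passing that level; inconclusive = only one of the two criteria is met; inactive = neither criterion is met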
HDAC3 inhib: human HDAC3 inhibition. O15379. recombinant HDAC3, fluorogenic peptide/trypsin coupled, fluorescence. inhibition, % at 8.3 µM. 320,000 compounds, 0.15% hits; in the data active = inhibition above about 26%, passing the limit was not always enough; inconclusive = no clear call, values can overlap the other calls
Target sequence (O15379 whole entry, looked up): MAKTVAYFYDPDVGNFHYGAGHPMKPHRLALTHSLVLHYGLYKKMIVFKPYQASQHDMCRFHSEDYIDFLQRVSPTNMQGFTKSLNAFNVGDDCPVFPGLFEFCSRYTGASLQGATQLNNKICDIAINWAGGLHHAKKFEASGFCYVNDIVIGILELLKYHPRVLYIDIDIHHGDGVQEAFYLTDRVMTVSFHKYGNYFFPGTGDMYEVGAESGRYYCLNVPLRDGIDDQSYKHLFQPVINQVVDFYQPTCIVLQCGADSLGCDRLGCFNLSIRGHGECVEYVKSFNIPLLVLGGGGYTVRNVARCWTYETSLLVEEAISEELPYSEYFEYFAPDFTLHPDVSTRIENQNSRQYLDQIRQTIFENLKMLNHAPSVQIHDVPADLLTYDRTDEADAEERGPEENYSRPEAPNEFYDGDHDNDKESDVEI
Runt-CBFb FRET: Runt domain-CBFb interaction inhibition; inhibition, % at 20 µM; Cerulean-Runt/Venus-CBFb FRET ratio 530/480, 1 h; AID 1496; Q01196+Q13951; 220,000 compounds, 0.46% hits;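 active = inhibition over about 50% at 20 µM in the single-dose screen, limit read from the data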
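test system = Cerulean-tagged RUNX1 Runt domain (FRET donor) fusion protein | reagent = Venus-CBFb binding partner, 100 nM | incubation = protein complex preformed 1 h, compound exposure 1 h, room temperature, dark | detection = FRET fluorescence | read-out basis = loss of energy transfer signal | controls = 5 µM unlabeled CBFb as full-inhibition high control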
RanGTP-Impb inh: disruptors of Ran-importin-beta complex formation – biochemical, FRET, CFP-Ran, YFP-importin-beta, homogeneous, primary screen | cell-free CFP-Ran/YFP-importin-beta FRET ratio | inhibition, % (concentration not given with the values) | 300,000 compounds, 1.1% hits;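 active = more than half of the replicate wells show a fall in the fluorescence ratio signal beyond about 16%, limit read from the data, passing the limit was not always enough; inconclusive = exactly half of the replicate wells pass the set limit; inactive = fewer than half of replicates pass the limit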
Runt-SMMHC FRET: inhibitors of human RUNX1 Runt domain binding to CBFb-SMMHC; Q01196+Q13951; Cerulean-Runt/Venus-CBFb-SMMHC FRET ratio 530/480, 1 h; inhibition, % at 20 µM; 220,000 compounds, 0.74% hits; AID 1434;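 active = mean inhibition across duplicate retests at 20 µM reaching about 50%, limit read from the data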;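 note: inhibitors lower the FRET ratio by blocking Runt binding to CBFb-SMMHC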
A number is an active result; - = inactive; ? = inconclusive; . = no result shown; + = active, no number. Shown are actives, neighbours in structure and some others; about 1.9% of the full set was active somewhere.

SMILES | LANA-H2A inh | CaV13 FRET inh | HDAC3 inhib | Runt-CBFb FRET | RanGTP-Impb inh | Runt-SMMHC FRET
COc1ccc(CCn2c(=N)c(S(=O)(=O)c3ccc(Cl)cc3)cc3c(=O)n4ccccc4nc32)cc1 | - | - | - | . | - | .
COc1ccc(S(=O)(=O)N2CCCCCC2)cc1C(=O)N(C)CC(=O)Nc1ccc(Cl)c(Cl)c1 | - | . | - | . | - | .
COc1cc(NC(=O)C2CCCN2S(=O)(=O)c2cccc3cccnc23)cc(OC)c1OC (stereo not given) | - | - | - | - | - | -
c1ccc(-c2ccc(-c3nccc4ccccc34)[nH]2)cc1 | . | . | . | - | . | 60.7
Cn1c(CC(=O)Nc2ccc(F)cc2)nnc1SCC(=O)Nc1nncs1 | - | - | - | . | ? | .
C[C@@]12CC[C@H]3OC(=O)C=C3C1CC[C@@]13CC(CCC12)[C@](CO)(O[C@H]1O[C@H](CO)[C@@H](O)[C@H](O)[C@H]1O)C3 (stereo not given in full) | - | . | - | . | - | .
CCCN(CCC)c1ncnc2nc[nH]c12 | - | - | - | - | - | -
CCOC(=O)C(C)C(C)=O (stereo not given) | 15 | . | - | . | . | .
Cc1c(N(C)C)c(=O)n(-c2ccccc2)n1C | 42 | . | - | . | . | .
Cc1ccccc1CCNC(=O)C1CCC(=O)N(C2CCCCCC2)C1 (stereo not given) | - | - | . | . | - | .
CCCCNC(=O)c1ccccc1SCC(=O)NC1CCCCCCC1 | - | - | - | . | . | .
COc1ccc(S(=O)(=O)NCc2ccccn2)cc1NC(=O)c1ccccc1F | - | - | - | . | - | .
CC(C)C[C@@H]1CN=C(N)N1C[C@@H]1CCCN1C[C@H](C)N1C[C@@H](Cc2ccccc2)N(CCCC2CCCC2)C1=N | - | - | - | . | . | .
Cc1ccc(NC(=O)CN(C)C(=O)CCSc2ccc(F)cc2)cc1 | 18 | - | - | . | . | .
CC(=O)Nc1ccc(C2=NNC(=Nc3cccc(S(=O)(=O)N(C)C)c3)SC2)cc1 | - | . | - | - | - | -
CC1(C)Cc2ccccc2C(C(Cc2ccccc2)C(N)=O)=N1 (stereo not given) | 6.5 | - | - | - | ? | -
CCn1c(CNC(=O)COc2c(C)cccc2C)nnc1SCC(=O)Nc1nccs1 | - | . | - | - | - | -
N#Cc1c(N)n(C2CCCCC2)c2nc3ccccc3nc12 | - | . | - | 78 | 43 | 58
O=C(Nc1nccs1)c1cccnc1Cl | - | - | - | . | - | .
O=C(CSCCO)Nc1cccc([N+](=O)[O-])c1 | - | - | - | - | - | -
COc1ccc(N2C3=C(C(=O)CC(C)(C)C3)C(c3cnn(C)c3)C3=C2CC(C)(C)CC3=O)cc1 | - | - | - | 106.8 | 57.0 | 82.5
CCOC(=S)SCc1cn2ccc(C)cc2n1 | - | - | - | - | 20.6 | -
CCCC1C2CN(C(C)=O)CC=C2C(C#N)=C(N)C1(C#N)C#N (stereo not given) | - | - | - | - | - | -
O=C(OCc1ccc(Br)cc1)c1cccc(S(=O)(=O)N2CCCC2)c1 | - | - | - | . | ? | .
COc1cccc(C(=O)SC2=NCCS2)c1 | - | - | 49 | - | - | -
SMILES | LANA-H2A inh | CaV13 FRET inh | HDAC3 inhib | Runt-CBFb FRET | RanGTP-Impb inh | Runt-SMMHC FRET
COc1ccc(CN(C(=O)c2ccco2)c2ccc(Br)cc2)cc1OC | - | - | - | - | - | -
O=C(Nc1ccc(Nc2ccncc2)cc1)c1ccc(Nc2ccnc3ccc([N+](=O)[O-])cc23)cc1 | . | - | . | - | - | 57
Cn1c(C(=O)N2CCc3ccccc3C2)cc2c(=O)n3ccccc3nc21 | - | - | - | - | - | 79
COC(=O)NC(Nc1sc2c(c1C(N)=O)CCCC2)(C(=O)OC)C(F)(F)F (stereo not given) | - | - | - | - | - | -
C=CCC[C@H](Cc1ccc(F)cc1)C(=O)OC[C@H](Cc1c[nH]c2ccccc12)NC(=O)[C@@H](CC=C)CC(=O)NCCO | - | - | 31 | . | . | .
Cc1c(C)c2ccc(OCC(=O)N3CCOCC3)c(C)c2oc1=O | + | - | - | - | ? | -
CCCCc1ccc(N=N/C(C(=O)Nc2ccc(NC(C)=O)cc2OC)=C(/C)O)cc1 | 47.3 | - | - | . | - | .
CCn1cc(C2C3=C(CC(C)(C)CC3=O)N(c3ccccc3)C3=C2C(=O)CC(C)(C)C3)c(C)n1 | - | - | - | - | ? | 82.4
Cc1cc(C)c2c(N)c(C(=O)c3cccc(Cl)c3)sc2n1 | . | - | . | 86.7 | - | 59.6
CCN(CC)c1ccc2ccc(=O)oc2c1 | - | ? | - | - | 95 | 92
COc1ccc(CCNC(=S)Nc2cccc(C)c2C)cc1 | - | . | - | - | 27 | -
O=C(Cc1ccc(F)cc1)Nc1nnc(SCC(=O)NC2CCCC2)s1 | - | - | - | - | 26.8 | -
Cc1cc(-c2ccco2)n2c(nc3ccccc32)c1C#N | - | - | - | - | - | -
C=CCn1c(NC(=O)c2ccc(Br)o2)c(S(=O)(=O)c2ccccc2)c2nc3ccccc3nc21 | - | - | - | - | 45 | -
CCCN1CCC(NC(=O)Nc2ccc(Br)cc2)CC1 | 18 | - | - | - | - | -
O=C(Cc1cccc2ccccc12)NN=Cc1ccc2c(c1)CCC2 | . | - | . | . | . | .
CCOC(=O)C1CCN(c2nc3c(C)cccn3c(=O)c2/C=C(\C#N)S(=O)(=O)c2ccccc2)CC1 | - | - | - | - | - | -
COc1ccccc1C(=O)NCCC(=O)N(C)CC(=O)Nc1ccccc1Br | - | - | - | . | - | .
COc1ccc(/C(N)=N/OC(=O)Cc2ccccc2OC)cc1 | - | - | - | - | - | -
C[C@@H](NC(=O)c1nc[nH]c1C(=O)N[C@@H](CCCCNC(=O)OC(C)(C)C)C(=O)OC(C)(C)C)c1ccccc1 | - | - | 34.1 | - | - | -
CCN(CC)c1ccc2c(C)cc(=O)oc2c1 | - | . | - | . | . | .
N#Cc1ccc(Oc2cnccn2)cc1 | - | - | - | . | 27 | .
Cc1ccc2c(COC(=O)CC3Sc4ccccc4NC3=O)cc(=O)oc2c1C (stereo not given) | - | - | - | - | - | -
CCOCCCNC(=S)N(CCN(C)C)Cc1cc2cc3c(cc2[nH]c1=O)OCCO3 | - | - | 35 | . | - | .
CCOC(=O)CC(=O)CSc1nc2c(cc1C#N)CCCCCC2 | - | - | - | - | - | 50
COc1ccc(NC2CCCN(C(=O)CCN3Cc4ccccc4C3=O)C2)cc1 (stereo not given) | 20.7 | - | - | . | - | .
O=C(O)C1=CC[C@@H](c2ccc(Cl)cc2)N(S(=O)(=O)c2ccc(Cl)cc2)[C@H]1c1ccc(F)cc1 | - | 39 | - | . | . | .
O=C(NCc1ccccc1)C(c1ccc(C(F)(F)F)cc1)n1c(=O)c(-c2cc3ccccc3[nH]2)nc2ccccc21 (stereo not given) | . | - | . | . | . | .

Screening data from PubChem BioAssay.
